How the values were obtained:
[1] = biological target: T1, 5-hydroxytryptamine receptor 5A (Homo sapiens, UniProt P47898); experiment: Binding affinity to human 5HT5A receptor
[2] = Dissociation constant, pKa of the compound; assay type: physicochemical
[3] = Distribution coefficient, log D of the compound; assay type: physicochemical; settings: octanol/water
Summary of the method: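 Lipophilicity reported as log D at pH 7.4 (log D7.4), measured alongside the guanidine pKa.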

[4] = biological target: 5-hydroxytryptamine receptor 7 (Homo sapiens, UniProt P34969); experiment: Binding affinity to human 5HT7 receptor
[5] = Selectivity for human 5HT5A receptor over 5HT2A receptor
[6] = Selectivity for human 5HT5A receptor over 5HT6 receptor
[7] = Selectivity for human 5HT5A receptor over 5HT3 receptor
[8] = biological target: T2, 5-hydroxytryptamine receptor 1D (Homo sapiens, UniProt P28221); experiment: Binding affinity to 5HT1D receptor
[9] = biological target: T3, 5-hydroxytryptamine receptor 1A (Homo sapiens, UniProt P08908); experiment: Binding affinity to 5HT1A receptor
T3 sequence (P08908 whole entry): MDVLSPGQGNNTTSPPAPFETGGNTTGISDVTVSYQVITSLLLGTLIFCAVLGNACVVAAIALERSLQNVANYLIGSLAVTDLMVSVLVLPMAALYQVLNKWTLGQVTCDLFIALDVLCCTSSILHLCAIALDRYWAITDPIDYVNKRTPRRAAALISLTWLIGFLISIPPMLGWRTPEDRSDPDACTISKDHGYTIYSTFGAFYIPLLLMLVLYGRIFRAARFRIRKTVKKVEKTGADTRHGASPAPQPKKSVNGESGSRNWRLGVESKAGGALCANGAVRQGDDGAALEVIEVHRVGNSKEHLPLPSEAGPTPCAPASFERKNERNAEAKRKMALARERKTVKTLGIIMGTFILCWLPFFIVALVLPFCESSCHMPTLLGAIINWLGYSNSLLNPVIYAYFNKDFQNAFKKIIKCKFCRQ

[10] = biological target: T4, 5-hydroxytryptamine receptor 2C (Homo sapiens, UniProt P28335); experiment: Binding affinity to 5HT2C receptor
T4 sequence (P28335 whole entry): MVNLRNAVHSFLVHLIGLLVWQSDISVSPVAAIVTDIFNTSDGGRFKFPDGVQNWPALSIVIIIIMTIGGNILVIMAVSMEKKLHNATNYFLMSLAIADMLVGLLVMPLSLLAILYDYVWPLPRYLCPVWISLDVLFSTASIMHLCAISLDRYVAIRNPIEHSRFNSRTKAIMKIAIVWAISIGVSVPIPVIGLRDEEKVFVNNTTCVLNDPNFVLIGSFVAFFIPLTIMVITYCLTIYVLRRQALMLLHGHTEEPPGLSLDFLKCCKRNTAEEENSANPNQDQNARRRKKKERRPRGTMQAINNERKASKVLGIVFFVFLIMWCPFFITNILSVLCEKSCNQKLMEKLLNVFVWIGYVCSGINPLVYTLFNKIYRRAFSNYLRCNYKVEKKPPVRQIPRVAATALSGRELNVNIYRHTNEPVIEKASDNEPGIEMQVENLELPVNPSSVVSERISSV

[11] = Tmax in mouse at 6.6 mg/kg, po; assay type: ADME, organism-based; design: dose 6.6 mg/kg, route oral; settings: in vivo
[12] = Half life in mouse at 5 mg/kg, iv; assay type: ADME, organism-based; design: dose 5 mg/kg, route intravenous; settings: in vivo
[13] = Clearance in mouse at 5 mg/kg, iv; assay type: ADME, organism-based; design: dose 5 mg/kg, route intravenous; settings: in vivo
[14] = Oral bioavailability in mouse at 6.6 mg/kg; assay type: ADME, organism-based; settings: in vivo
Brain = experiment: Drug level in mouse brain at 6.6 mg/kg, po; assay type: ADME, organism-based; design: dose 6.6 mg/kg, route oral; settings: in vivo, read-out: Drug uptake
[15] = Volume of distribution at steady state in mouse at 5 mg/kg, iv; assay type: ADME, organism-based; design: dose 5 mg/kg, route intravenous; settings: in vivo, read-out: Vdss
[16] = Ratio of drug level in brain to plasma in mouse at 6.6 mg/kg, po; assay type: ADME, organism-based; design: dose 6.6 mg/kg, route oral
Summary of the method: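 Mouse pharmacokinetic study with a single oral (po) dose of 6.6 mg/kg. Drug levels were measured in brain and in plasma, and the brain/plasma ratio was taken from these.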

[17] = Cmax in mouse at 6.6 mg/kg, po; assay type: ADME, organism-based; design: dose 6.6 mg/kg, route oral; settings: in vivo
[18] = biological target: T1, 5-hydroxytryptamine receptor 5A; experiment: Antagonist activity at human 5HT5A receptor by [35S]GTP-gamma-S binding assay; assay type: functional; settings: read-out: pA2 (converted)
Summary of the method: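 Functional antagonism at human 5-HT5A receptor measured by [35S]GTPγS binding; potency reported as pA2.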

[19] = Cmax in mouse at 10 mg/kg, po; assay type: ADME, organism-based; design: dose 10 mg/kg, route oral; settings: in vivo
[20] = Oral bioavailability in mouse at 10 mg/kg; assay type: ADME, organism-based; settings: in vivo
[21] = Tmax in mouse at 10 mg/kg, po; assay type: ADME, organism-based; design: dose 10 mg/kg, route oral; settings: in vivo
Histamine H1 receptor = Histamine H1 receptor (Homo sapiens, UniProt P35367); experiment: Binding affinity to histamine H1 receptor
[22] = biological target: T2, 5-hydroxytryptamine receptor 1D; experiment: Binding affinity to human 5HT1D receptor
[23] = biological target: T3, 5-hydroxytryptamine receptor 1A; experiment: Binding affinity to human 5HT1A receptor
[24] = biological target: 5-hydroxytryptamine receptor 6 (Homo sapiens, UniProt P50406); experiment: Binding affinity to human 5HT6 receptor
[25] = biological target: T4, 5-hydroxytryptamine receptor 2C; experiment: Binding affinity to human 5HT2C receptor
[26] = biological target: 5-hydroxytryptamine receptor 5A (Rattus norvegicus, UniProt P35364); experiment: Binding affinity to rat 5HT5A receptor
[27] = biological target: 5-hydroxytryptamine receptor 2A (Homo sapiens, UniProt P28223); experiment: Binding affinity to human 5HT2A receptor
Sequence of 5-hydroxytryptamine receptor 2A (P28223 whole entry): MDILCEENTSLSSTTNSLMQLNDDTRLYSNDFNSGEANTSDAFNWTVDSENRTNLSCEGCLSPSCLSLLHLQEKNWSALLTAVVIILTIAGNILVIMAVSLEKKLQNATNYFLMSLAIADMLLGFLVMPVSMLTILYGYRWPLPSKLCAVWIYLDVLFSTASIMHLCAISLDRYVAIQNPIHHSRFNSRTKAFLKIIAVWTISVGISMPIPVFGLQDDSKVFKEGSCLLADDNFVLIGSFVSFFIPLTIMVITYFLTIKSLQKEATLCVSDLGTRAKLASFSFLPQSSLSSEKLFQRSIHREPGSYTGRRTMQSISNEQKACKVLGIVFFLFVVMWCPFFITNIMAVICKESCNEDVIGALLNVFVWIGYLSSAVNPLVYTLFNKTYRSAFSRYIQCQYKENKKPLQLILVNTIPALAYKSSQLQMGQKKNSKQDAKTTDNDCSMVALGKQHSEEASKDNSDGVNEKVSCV

Sequence of 5-hydroxytryptamine receptor 7 (P34969 whole entry): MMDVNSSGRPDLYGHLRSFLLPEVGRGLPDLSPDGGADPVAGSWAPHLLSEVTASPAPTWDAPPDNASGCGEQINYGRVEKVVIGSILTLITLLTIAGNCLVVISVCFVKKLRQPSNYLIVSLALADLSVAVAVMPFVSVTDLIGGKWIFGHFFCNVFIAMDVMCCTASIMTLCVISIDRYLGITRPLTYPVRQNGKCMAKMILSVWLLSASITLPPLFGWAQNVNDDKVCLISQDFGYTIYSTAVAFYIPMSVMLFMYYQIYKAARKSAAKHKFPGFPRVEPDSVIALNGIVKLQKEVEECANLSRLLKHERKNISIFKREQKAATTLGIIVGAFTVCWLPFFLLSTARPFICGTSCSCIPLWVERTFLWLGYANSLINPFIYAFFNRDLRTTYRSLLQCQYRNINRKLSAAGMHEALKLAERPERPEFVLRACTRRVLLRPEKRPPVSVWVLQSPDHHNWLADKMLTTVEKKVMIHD
T2 sequence (P28221 whole entry): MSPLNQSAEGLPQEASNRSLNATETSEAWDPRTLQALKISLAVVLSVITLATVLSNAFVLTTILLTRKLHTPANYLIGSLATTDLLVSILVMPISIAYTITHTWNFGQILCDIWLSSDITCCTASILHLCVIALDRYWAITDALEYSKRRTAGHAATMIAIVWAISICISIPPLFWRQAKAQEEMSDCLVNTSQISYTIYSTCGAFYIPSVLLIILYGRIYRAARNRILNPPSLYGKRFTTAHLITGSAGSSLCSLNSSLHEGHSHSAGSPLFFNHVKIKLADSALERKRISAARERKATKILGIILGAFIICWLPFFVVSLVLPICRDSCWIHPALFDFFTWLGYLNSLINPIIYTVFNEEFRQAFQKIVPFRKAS
T1 sequence (P47898 whole entry): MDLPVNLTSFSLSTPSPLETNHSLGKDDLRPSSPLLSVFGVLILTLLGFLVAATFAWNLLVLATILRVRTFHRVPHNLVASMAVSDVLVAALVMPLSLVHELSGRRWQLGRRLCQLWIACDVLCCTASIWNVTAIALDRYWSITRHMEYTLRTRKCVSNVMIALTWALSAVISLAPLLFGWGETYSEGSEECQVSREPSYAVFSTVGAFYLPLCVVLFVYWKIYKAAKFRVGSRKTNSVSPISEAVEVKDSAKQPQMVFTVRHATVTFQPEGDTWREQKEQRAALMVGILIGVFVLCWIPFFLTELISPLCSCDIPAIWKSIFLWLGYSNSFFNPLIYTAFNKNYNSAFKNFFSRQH
Sequence of Histamine H1 receptor (P35367 whole entry): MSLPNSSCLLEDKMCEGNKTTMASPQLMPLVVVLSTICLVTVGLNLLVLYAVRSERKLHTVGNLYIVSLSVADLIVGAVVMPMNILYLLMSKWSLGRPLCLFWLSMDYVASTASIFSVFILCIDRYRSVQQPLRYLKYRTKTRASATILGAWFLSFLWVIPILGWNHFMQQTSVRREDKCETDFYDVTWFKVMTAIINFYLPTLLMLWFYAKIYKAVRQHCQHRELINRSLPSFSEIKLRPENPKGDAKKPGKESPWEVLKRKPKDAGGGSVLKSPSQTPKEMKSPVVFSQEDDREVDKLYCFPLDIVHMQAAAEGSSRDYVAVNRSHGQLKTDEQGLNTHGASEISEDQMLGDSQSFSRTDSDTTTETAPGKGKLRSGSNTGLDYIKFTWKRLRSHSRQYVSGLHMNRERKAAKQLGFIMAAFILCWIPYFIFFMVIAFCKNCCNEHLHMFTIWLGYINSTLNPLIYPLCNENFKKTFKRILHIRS
Sequence of 5-hydroxytryptamine receptor 5A (Rattus norvegicus, UniProt P35364) (P35364 whole entry): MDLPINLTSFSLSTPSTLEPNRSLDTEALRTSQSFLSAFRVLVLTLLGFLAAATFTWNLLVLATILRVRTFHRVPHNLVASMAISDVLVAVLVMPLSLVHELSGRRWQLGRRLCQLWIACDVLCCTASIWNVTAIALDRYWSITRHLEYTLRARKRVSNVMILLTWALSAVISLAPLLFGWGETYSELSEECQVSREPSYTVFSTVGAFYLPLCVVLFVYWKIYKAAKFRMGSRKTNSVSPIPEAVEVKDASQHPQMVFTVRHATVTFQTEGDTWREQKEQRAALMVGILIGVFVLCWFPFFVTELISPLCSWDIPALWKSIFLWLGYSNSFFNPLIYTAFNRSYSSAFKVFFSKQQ
Sequence of 5-hydroxytryptamine receptor 6 (P50406 whole entry): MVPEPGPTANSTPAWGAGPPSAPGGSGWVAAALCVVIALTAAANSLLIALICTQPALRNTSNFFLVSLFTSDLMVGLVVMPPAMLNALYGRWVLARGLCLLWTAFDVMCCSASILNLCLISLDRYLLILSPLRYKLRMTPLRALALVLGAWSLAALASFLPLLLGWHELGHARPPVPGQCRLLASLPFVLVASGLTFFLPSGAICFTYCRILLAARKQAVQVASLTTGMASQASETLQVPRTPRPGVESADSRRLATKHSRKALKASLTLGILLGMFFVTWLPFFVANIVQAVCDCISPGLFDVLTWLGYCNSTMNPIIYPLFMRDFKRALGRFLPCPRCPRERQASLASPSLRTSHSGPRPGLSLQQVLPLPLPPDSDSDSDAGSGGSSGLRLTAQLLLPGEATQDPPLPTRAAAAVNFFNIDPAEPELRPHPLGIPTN

Row | SMILES | Ki ([1]; read-out: Ki) [nM] | pKa [2] | logD [3] | Ki [4] [nM] | further results
1 | CC1NC(NCC(F)(F)F)=Nc2ccccc21 (configuration not stated) | 488 | 9.2 | 0.5 | – | –
2 | CCNC1=Nc2ccccc2C(C)N1 (configuration not stated) | 196 | 10.8 | -0.9 | – | –
3 | CC1NC(N)=Nc2ccccc21 (configuration not stated) | – | 10.5 | -1.4 | – | –
4 | COc1c(Cl)ccc2c1C(C)NC(NCC(F)F)=N2 (configuration not stated) | 22.2 | 8.9 | 1.5 | 17.6 | Selectivity ratio [5]: > 30; Selectivity ratio [6]: > 30; Selectivity ratio [7]: > 30; Ki [8]: 1810 nM; Ki [9]: 348 nM; Ki [10]: 233 nM
5 | CCCOCCNC1=Nc2ccccc2C(C)N1 (configuration not stated) | 241 | – | 0.1 | – | –
6 | CC1NC(NC2CCC2)=Nc2ccccc21 (configuration not stated) | 122 | – | -0.6 | – | –
7 | CC1NC(NCCC2CCCCC2)=Nc2ccccc21 (configuration not stated) | 124 | – | 1.3 | – | –
8 | CC1NC(NCC(F)F)=Nc2cccc(Cl)c21 (configuration not stated) | – | 8.9 | 1.5 | 33.3 | Tmax [11]: 0.25 h; half-life [12]: 1.4 h; clearance [13]: 31 mL/min/kg; Selectivity ratio [5]: > 30; bioavailability [14]: 36%; concentration (Brain): > 1000 nM; Selectivity ratio [6]: > 30; Vd [15]: 3.6 L/kg; Selectivity ratio [7]: > 30; Kp [16]: 4; Ki [8]: 1370 nM; Cmax [17]: 740 ng/mL; Ki [9]: 85 nM; Kb [18]: 38.9 nM; Ki [10]: 401 nM
9 | CC1NC(NC2CCCCN(C)C2=O)=Nc2ccccc21 (configuration not stated) | 279 | – | -0.1 | – | –
10 | C[C@H]1NC(NCC(F)F)=Nc2cccc(Cl)c21 | 1470 | – | – | – | –
11 | CC1NC(NCCF)=Nc2ccccc21 (configuration not stated) | 397 | – | – | – | –
12 | CC1NC(NCC(F)F)=Nc2c(Cl)ccc(Cl)c21 (configuration not stated) | 33.4 | 7.8 | 3 | 366 | Selectivity ratio [5]: > 30; Selectivity ratio [6]: > 30; Selectivity ratio [7]: > 30; Ki [8]: > 10000 nM; Ki [9]: 87 nM; Ki [10]: 675 nM
13 | CC1NC(N)=Nc2cccc(Cl)c21 (configuration not stated) | – | 9.9 | 0 | – | Cmax [19]: 660 ng/mL; bioavailability [20]: 59%; half-life [12]: 4 h; clearance [13]: 30 mL/min/kg; Ki ([1]; read-out: Log Ki (converted)): 5.01 nM; Tmax [21]: 0.75 h; Vd [15]: 9 L/kg; Kb [18]: 3.16 nM
14 | CCCNC1=Nc2ccccc2C(C)N1 (configuration not stated) | 153 | 10.7 | -0.8 | – | –
15 | C[C@H]1NC(N)=Nc2cccc(Cl)c21 | 415 | – | – | – | –
16 | CCOCCCNC1=Nc2ccccc2C(C)N1 (configuration not stated) | 176 | – | -0.3 | – | –
17 | C[C@H]1NC(NCC(F)F)=Nc2ccc(Cl)c(Cl)c21 | 504 | 8.5 | 2.7 | 1700 | Ki [8]: > 10000 nM; Ki [9]: 612 nM; Ki [10]: 238 nM
18 | CC1NC(NCC(F)F)=Nc2ccc(Cl)c(Cl)c21 (configuration not stated) | – | 8.5 | 2.7 | 23.3 | Selectivity ratio [5]: > 30; Ki (Histamine H1 receptor): 18.3 nM; Selectivity ratio [6]: > 30; Selectivity ratio [7]: > 30; Ki [8]: 630 nM; Ki [9]: 124 nM; Ki [10]: 162 nM
19 | CC1NC(NCC2COCCO2)=Nc2ccccc21 (configuration not stated) | 96 | – | -0.8 | – | –
20 | C[C@@H]1NC(NCC(F)F)=Nc2ccc(Cl)c(Cl)c21 | 1.8 | 8.5 | 2.7 | 7.7 | Selectivity ratio [5]: > 30; Ki (Histamine H1 receptor): 2.6 nM; Selectivity ratio [6]: > 30; Selectivity ratio [7]: > 30; Ki [8]: 233 nM; Ki [9]: 75 nM; Ki [10]: 121 nM
21 | CC(C)Oc1cccc2c1N=C(NCC(F)F)NC2C (configuration not stated) | 22.2 | 10.2 | 0.1 | 4.2 | Selectivity ratio [5]: > 30; Selectivity ratio [6]: > 30; Selectivity ratio [7]: > 30; Ki [8]: 82 nM; Ki [9]: 240 nM; Ki [10]: 2150 nM
22 | C[C@@H]1NC(NCC(F)F)=Nc2cccc(Cl)c21 | 6.8 | – | – | 24.8 | Ki [22]: 1440 nM; Ki [23]: 56 nM; Ki [24]: 4480 nM; Ki [25]: 352 nM; Ki [26]: 2.9 nM; Ki [27]: 491 nM
23 | CNC1=Nc2ccccc2C(C)N1 (configuration not stated) | 103 | 10.6 | -0.6 | – | –
24 | COc1cccc2c1N=C(NCC(F)F)NC2C (configuration not stated) | – | 10.2 | -0.5 | 38.9 | Selectivity ratio [5]: > 30; Selectivity ratio [6]: > 30; Selectivity ratio [7]: > 30; Ki [8]: 747 nM; Ki [9]: 53 nM; Ki [10]: 1660 nM
25 | CC1NC(NC[C@H]2CCCO2)=Nc2ccccc21 (some centres not stated) | 163 | – | -0.6 | – | –
26 | CCCCNC1=Nc2ccccc2C(C)N1 (configuration not stated) | 189 | 10.7 | -0.3 | – | –
27 | CC1NC(NCC(F)F)=Nc2ccccc21 (configuration not stated) | 87 | 9.7 | -0.2 | – | –
28 | CC1NC(NCC2COc3ccccc3O2)=Nc2ccccc21 (configuration not stated) | 37 | – | 1 | – | –

From ChEMBL document CHEMBL1141640, “Cyclic guanidines as dual 5-HT5A/5-HT7 receptor ligands: optimising brain penetration” (Bioorg Med Chem Lett, 2008)
